# Lipid droplet: modulators of hepatic lipid droplet formation; 240,000 compounds, 0.4% hits; inhibition, % at 6.5 µM; AML12 mouse hepatocytes, oleate lipid droplets, BODIPY imaging;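 active = lipid droplet intensity inhibited by at least 50%, with more than 500 cells counted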
#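 Material – AML12 mouse liver cells · Also added – oleate loading, 100 µM · Compound dosing – 6.5 µM single-point dosing · Times – overnight treatment with compound plus oleate · Measured by – fluorescence imaging, 20x objective, two fields per well · Read-out – percent inhibition of filter-corrected integrated lipid droplet intensity per well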
# proCasp7 act: counter-screen: procaspase-7 (human) activation | P55210 | recombinant procaspase-7, Ac-DEVD-pNA absorbance 405 nm; D23A/D198A/D206A triple mutant, cannot self-cleave; scale: DMSO 0, 5 µM enzyme 100 | activation, % at 8.5 µM | 330,000 compounds, 0.093% hits | AID 463210;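 active = percent activation above the screen-wide mean plus 3 SD, cut at about 25% in these data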
#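 Assay system: Uncleavable procaspase-7 mutant enzyme / Input: 2 µM procaspase-7 mutant as dispensed / Dosing: single nominal 8.5 µM compound dose, 0.8% DMSO final / Timing: 1 h enzyme–compound preincubation and 2 h substrate reaction, both 25 °C / Detection: p-Nitroaniline absorbance at 405 nm, read at 0 and 120 min / Replication: singlicate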
# GAA850 FXN act: increases GAA850 frataxin promoter reporter activity; HEK293 lucGAA850 FXN promoter luciferase reporter, 24 h; percent of 10 µM SAHA response; activation, % at 6 µM; 360,000 compounds, 0.56% hits; AID 540364;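 active = activation above the average of all compounds screened plus 3 SD, cutoff fixed separately per campaign, cut at about 7.5% in these data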;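 also: 0% = DMSO wells and 100% = 10 µM SAHA wells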
# proCasp3 act: procaspase-3 (human) activation; P42574; recombinant procaspase-3 D3A, Ac-DEVD-pNA absorbance 405 nm; activation, % at 8.5 µM; 330,000 compounds, 0.11% hits; AID 463141;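 active = activation above the mean of all tested compounds plus 3 SD, cut at about 21% in these data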;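 also: 0% = DMSO alone and 100% = DMSO wells spiked with extra 5 µM PC-3 D3A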
#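 Assay system – Procaspase-3 D3A mutant · Benchmarks – DMSO low control, extra-enzyme high control · Technique – 405 nm absorbance of p-nitroaniline, reads at 0 and 120 min · Doses – 8.5 µM nominal · Measure – % activation between DMSO and enzyme-spiked controls · Also added – Ac-DEVD-pNA chromogenic peptide substrate · Schedule – 1 h compound preincubation, 2 h substrate hydrolysis at 25 °C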
# p-CIP stab down: p/CIP protein destabilization. Q05BA5. F442A p/CIP-EGFP cells, EGFP fluorescence, 16 h. decrease of EGFP signal, % at 10 µM. 290,000 compounds, 0.01% hits. AID 1984;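 active = EGFP signal decrease of at least 30% at 10 µM or well 3 SD below plate mean, unless failing retest; inactive = the rest, including hits failing retest or dose response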
# Rce1 inhib: inhibitors of yeast Ras-converting enzyme; Q03530; yeast membranes, quenched prenylated peptide cleavage fluorescence; calls only; 290,000 compounds, 0.27% hits; AID 2563;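 active = fall in fluorescence gain of 50% or more versus controls, with final raw signal at or below 3038400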;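 also: plate controls were neutral control wells for no effect and wells lacking membranes for full effect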
# Target sequence (Q03530 whole entry, looked up): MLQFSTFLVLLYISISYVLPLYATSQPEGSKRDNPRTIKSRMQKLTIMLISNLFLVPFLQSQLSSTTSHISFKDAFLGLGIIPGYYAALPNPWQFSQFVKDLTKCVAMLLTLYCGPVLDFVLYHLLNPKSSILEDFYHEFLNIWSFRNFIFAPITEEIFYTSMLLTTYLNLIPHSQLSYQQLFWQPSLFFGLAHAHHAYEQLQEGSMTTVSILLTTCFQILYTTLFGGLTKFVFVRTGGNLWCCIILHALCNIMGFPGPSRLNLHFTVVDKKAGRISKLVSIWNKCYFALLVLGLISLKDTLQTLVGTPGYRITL
# PC3 D3A act: counter-screen: procaspase-3 (human) activation. shares compounds with proCasp7 act. recombinant PC-3 D3A, Ac-DEVD-pNA absorbance 405 nm; aspartates 9, 28, 175 changed to alanine; 100% = enzyme control. activation, % at 8.5 µM. 290 tested, under 10 active;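 active = mean percent activation across triplicates above a set limit taken from the earlier primary procaspase-3 screen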;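 also: 0% = DMSO wells and 100% = DMSO wells with 5 µM added PC-3 D3A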
# PC7 dual conf: activates human procaspase-7, confirming dual procaspase activators. shares compounds with proCasp7 act. AID 493115. recombinant procaspase-7, Ac-DEVD-pNA absorbance 405 nm; D23A/D198A/D206A mutant that cannot self-cleave. 290 tested, under 10 active. activation, % at 8.5 µM;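 active = mean activation above a set limit carried over from the earlier primary screen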;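 also: 0% = DMSO only and 100% = DMSO with added 5 µM PC-7 enzyme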
# * hit, by the source's call; i = inactive; nt = not tested or not shown. Shown are actives, neighbours in structure and some others; about 1.2% of the full set was active somewhere.
SMILES,Lipid droplet,proCasp7 act,GAA850 FXN act,proCasp3 act,p-CIP stab down,Rce1 inhib,PC3 D3A act,PC7 dual conf
N#Cc1c2c(c(Nc3ccccc3)n3c1nc1ccccc13)CCC2,12,61*,-1,11,3,i,4,1
Cc1ccc2sc(NC(=O)CSc3nc(C)cc(C)c3C#N)nc2c1,nt,42*,7,18,-8,i,-30,-36
Nc1c(C(=O)N2CCCCC2)sc2nc3c(cc12)CCCC3,-5,-12,3,-14,-6,nt,nt,nt
COc1cccc2cc(-c3nc(-c4cccs4)cs3)c(=O)oc12,nt,65*,3,17,-4,i,13,4
CCOC(=O)c1ccc2[nH]c3c(c2c1)CCCC3C(=O)OCC (centres undefined),nt,-3,-1,-3,-6,i,nt,nt
COc1ccc(-n2c(N)c(C(=O)NCc3ccco3)c3nc4ccccc4nc32)cc1OC,2,32*,3,12,-9,i,-29,-35
COC(=O)[C@@H](Cc1c[nH]c2ccccc12)NC(=O)CNC(=O)c1ccccc1OC,-8,7,-1,8,-24,i,nt,nt
COc1ccc2c(c1OC)C(=O)OC2CC(=O)c1ccc(N(C)C)cc1 (centres undefined),nt,41*,-1,44*,-9,i,41*,30*
CCOC(=O)C1CCN(C(=O)c2ccccc2)c2scc(-c3ccccc3)c2C1=O (centres undefined),nt,nt,-1,nt,nt,nt,nt,nt
COc1ccc(C2CC(c3cccs3)=NN2C(=O)CSc2nc3c(cnn3-c3ccccc3)c(=O)[nH]2)cc1 (centres undefined),-34,-2,-2,6,2,i,nt,nt
COc1ccccc1NC(=O)CN1CCC(n2nnc3cc(F)ccc32)CC1,5,1,0,-4,-3,i,nt,nt
CC(=O)Nc1ccc(O)c(-c2nc3ccccc3s2)c1,6,36*,4,8,4,i,0,-1
CCOc1ccc(CCNS(=O)(=O)c2ccc3c(c2)N(C(C)=O)CCO3)cc1OCC,10,1,2,7,6,i,nt,nt
CCCCC(=O)N(C)c1c(CC)nc2c(OCC(=O)N(C)C)cccn12,nt,nt,2,nt,nt,nt,nt,nt
O=C(CCC(=O)N1CCOc2ccccc21)NCCc1ccccc1,-10,-2,-1,2,-2,i,nt,nt
O=C(NNC(=O)C1CC(c2cccnc2)=NO1)Nc1ccccc1F (centres undefined),-21,26*,0,-3,0,i,1,3
Cc1cc(-c2nc3cccnc3s2)ccc1NS(=O)(=O)c1cccs1,16,26*,4,17,-14,i,-28,-34
O=C(C1=NN(c2ccccc2)C2C(=O)N(c3ccccc3Cl)C(=O)C12)c1ccccc1 (centres undefined),24,48*,-2,30*,-19,i,45*,34*
COc1cc(Cn2c(N)c(C#N)c3nc4ccccc4nc32)cc(OC)c1,nt,85*,0,91*,-7,i,-29,-35
Cc1cccc(/C=N/NC(=O)c2ccc(NC(=O)c3ccccc3C)cc2)n1,-1,34*,1,4,3,nt,0,0
COc1ccc(C(=O)c2sc(Nc3ccccc3)nc2N)cc1,-5,nt,4,nt,-5,i,nt,nt
